The source of these data is PubChem BioAssay AID624466 (The Scripps Research Institute Molecular Screening Center, 2012).

About 5,400 (1.5%) of roughly 360,000 compounds were called active.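 Rule for the calls: active = inhibition above a per-plate cutoff, the mean inhibition of test compounds on that plate plus 3 SD (cut at about 49% in these data); inactive = the rest.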 The entries come from a sample that favours actives as a whole.

Sequence of Trace amine-associated receptor 1 (Homo sapiens) (Q96RJ0 whole entry, looked up, the tested form may be a part): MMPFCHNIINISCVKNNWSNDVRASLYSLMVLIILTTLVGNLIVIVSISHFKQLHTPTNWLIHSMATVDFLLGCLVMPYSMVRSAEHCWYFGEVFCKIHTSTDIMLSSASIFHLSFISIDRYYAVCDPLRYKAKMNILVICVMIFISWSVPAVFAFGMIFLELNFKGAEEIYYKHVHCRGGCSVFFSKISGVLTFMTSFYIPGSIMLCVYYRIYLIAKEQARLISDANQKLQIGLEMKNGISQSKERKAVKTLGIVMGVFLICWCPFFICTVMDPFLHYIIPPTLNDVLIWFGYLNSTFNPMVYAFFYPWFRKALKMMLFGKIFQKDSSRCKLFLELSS

The test addresses Trace amine-associated receptor 1 (Homo sapiens) (UniProt Q96RJ0). Kind of test: blockers of beta-PEA-driven TAAR1 calcium signal – Fluo-8 calcium fluorescence, CHO RD-HGA16 cells, primary screen (AID 624466).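 Note: 0% = DMSO plus EC80 beta-PEA response and 100% = DMSO alone without agonist.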 Conditions: CHO RD-HGA16 TAAR1, Fluo-8 calcium fluorescence, antagonist; at 3 µM; active compounds read high. In short, it runs like this: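 Test system – hTAAR1-expressing CHO RD-HGA16 cells, Gα16-coupled · Also added – β-PEA at EC80 concentration, post-compound challenge · Compound – 3 µM, single point · Incubation – dye loading 75 min at 37 °C, then 30 min room temperature · Measured by – Fluo-8 intracellular calcium dye fluorescence, real-time kinetic reads · Benchmarks – vehicle and agonist controls · Replicates – singlicate, one well per test compound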
`COc1ccc(C2=CN(Cc3ccccc3)C(c3ccc(OC)cc3)CC2=O)cc1` (stereo not given): the inhibition is -4.92% (inactive). The value for `CC(=O)C12CC(C)=C(C)CC1CC1C3CCC4=CC(=O)CCC4(C)C3CCC12C` (stereo not given) was -34.7% (inactive). The value for `Cc1ccc(F)c(S(=O)(=O)NC(=O)C2(C)CCN2C(=O)CCc2cccs2)c1` (stereo not given) was -14.2% (inactive); that for `CCCc1ccc(OCC(=O)NNC(=S)NC(=O)c2ccco2)cc1` was 74.2% (active); that for `Cc1ccc2nc(CN(C)C(=O)[C@@H](Cc3ccccc3)NC(=O)[C@H]3O[C@@H](n4ccc(=O)[nH]c4=O)[C@H](O)[C@@H]3O)[nH]c2c1` was -7.68% (inactive). The value for `C#CCN([C@@H](C)C(=O)OCC)S(=O)(=O)c1ccc(Br)cc1F` was 15% (inactive); that for `COc1ccc(-c2ccccc2C2Cc3nnccc3CN2C(=O)Nc2ccccc2)cc1` (stereo not given) was -11.4% (inactive).

`COc1cccc(-c2cnc3c(NC(C)=O)cc(-c4cc(F)ccc4OC)cn23)c1`: the inhibition was 56.7% (active). The value for `CCn1cc(CCC(=O)NCc2ccc(F)cc2)c2ccccc21` was 8.18% (inactive). As for `O=C(Cc1c[nH]c2ccccc12)N/N=C/c1cccc(F)c1`, the figure is 15.8% (inactive). As for `CC1(C)CC(=O)C2=C(C1)Nc1cc(C(=O)c3ccccc3)ccc1NC2c1ccccn1` (stereo not given), the figure is -12.4% (inactive); as for `Cc1ccc(NC(=O)COC(=O)C2CC2)cc1S(=O)(=O)N1CCOCC1`, -10.1% (inactive); as for `Cc1cc(C)c(S(=O)(=O)NN=C2c3ccccc3[C@H]3Cc4csc[n+]4[C@@H]23)c(C)c1`, 6.84% (inactive).

As for `CC(C)(C)C1CCC(=O)N2CCC[C@]2(c2ccccc2)C1` (stereo not given in full), the inhibition is -2.31% (inactive). As to `CN=C(NC#N)NCCSCc1nc[nH]c1C`, the inhibition is -15.6% (inactive). The value for `CC(C)c1ccc(NC(=O)Cn2ncc3ccccc32)cc1` was -7.65% (inactive). As for `N#C/C(=C\c1ccc(N2CCOCC2)o1)C(=O)N1CCOCC1`, the figure is -12.1% (inactive); as for `CCOC(=O)[C@]12CCCC=C1N(Cc1ccc3c(c1)OCO3)C(=O)[C@H](CC(=O)N1CCN(C(=O)c3ccco3)CC1)C2`, -4.35% (inactive). The value for `CC(=O)n1cc([C@H]2C=C(C(=O)N3CCOCC3)O[C@@H](OCc3ccc(CO)cc3)C2)c2ccccc21` was 51.8% (active); that for `COc1ccc(C(=O)OC(C)C(=O)NC2CCCC2)cc1S(=O)(=O)N1CCOCC1` (stereo not given) was -9.55% (inactive); that for `CN(C)S(=O)(=O)c1cccc(NC(=O)COc2ccc3ccccc3c2)c1` was 30.8% (inactive). As for `CSc1ncnc2c1ncn2CCCNCC1CCCCC1`, the inhibition is -17.2% (inactive). As for `CN1CCN(C(=O)c2ccc(NC(=O)c3ccc(Br)o3)cc2)CC1`, the inhibition is -4.9% (inactive).

On to `COc1ccc(Cl)cc1NC(=O)CN(C)C(=O)c1cn(-c2ccccc2)nc1-c1cccs1`, for which the inhibition was 12.7% (inactive). The value for `CSc1ccc(C#N)cc1NC(=O)c1cccc(Cl)c1` was -1.36% (inactive); that for `COC(=O)c1sc(-c2ccc(C(C)(C)C)cc2)cc1NC(=O)/C=C/C(=O)O` was 69.3% (active); that for `Cc1c(NS(=O)(=O)c2cccc(C(=O)Nc3ccc(SC(F)F)cc3)c2)c(=O)n(-c2ccccc2)n1C` was 51.8% (active). As for `O=C(c1ccc(O)cc1)c1ccc(C(=O)O)c(C(=O)O)c1`, the figure is 17.8% (inactive); as for `Nc1ccn([C@@H]2O[C@H](C(=O)N[C@H]3CCCCNC3=O)[C@@H](O)[C@H]2O)c(=O)n1`, 21.5% (inactive). Take `COc1ccc(-c2cc(C(=O)N(C)Cc3ccccc3)c3ccccc3n2)cc1`: the inhibition was 62.6% (active). Consider `O=C(O)c1ccc(NC(=O)c2cn(-c3ccccc3)nc2-c2ccc(Cl)cc2)cc1`, for which the inhibition is 73.7% (active).

Consider `Cc1cc(Br)ccc1NC(=O)c1cnc(N2CCN(c3ccccn3)CC2)c2ccccc12`, for which the inhibition is 67.1% (active). As for `Cc1ccccc1-n1nnc2c(=O)oc3ccccc3c21`, the figure is -7.09% (inactive). The value for `COC(=O)c1cc(S(=O)(=O)Nc2ccc(C)c(F)c2)c[nH]1` was 3.38% (inactive); that for `C[C@H](NC(=O)c1nc[nH]c1C(=O)N[C@@H](C)C(=O)OC(C)(C)C)C(=O)OC(C)(C)C` was 0.46% (inactive).

Take `O=C(COC(=O)Cc1ccccc1F)NCCc1ccccc1`: the inhibition is 72.9% (active). In the case of `COC(=O)[C@]12C[C@H](CC(=O)NCc3ccccc3)C(=O)N(CCC3=CCCCC3)C1=C[C@H](C(C)(C)C)O[C@@H]2C`, the inhibition is -44.8% (inactive). As for `O=C1NC[C@@H](CCCCN2CCN(CCc3ccc(O)cc3)C(=O)C2=O)N(CC2CCCCC2)C1=O`, the inhibition was 3.12% (inactive). The value for `OC(CNCCc1ccc(Cl)cc1Cl)COc1ccccc1` (stereo not given) was 52.8% (active); that for `COCCCn1cc(CN2CC(N(C)C)CS2(=O)=O)nn1` (stereo not given) was -29.3% (inactive); that for `O=C(NCCc1ccc(Cl)cc1)C1CCCN1C(=O)NCc1ccccc1` (stereo not given) was -9.56% (inactive). As for `CC(=N\NC(=O)c1cc(Br)ccc1O)/C(=N/O)C(=O)Nc1ccccc1`, the figure is -8.22% (inactive). As for `O=C(NCc1ccccc1)[C@@H]1CCCN1C(=O)[C@@H](NS(=O)(=O)c1ccc(F)cc1F)C1CCCCC1`, the figure is 7.07% (inactive); as for `CC(=O)N1CCN(Cc2cc(=O)oc3cc(C)ccc23)CC1`, -3.73% (inactive).

For the compound `Cc1cc(C)n2nc(C(=O)Oc3ccc4c(c3)OCO4)nc2n1`, the inhibition was 2.03% (inactive). On to `CN(CC(=O)Nc1ccccc1Cl)C(=O)c1ccccc1SCC(=O)N1CCCC1`, for which the inhibition was -6.53% (inactive). As for `O=C(COC(=O)CCCSc1nc2ccccc2[nH]1)Nc1ccc(Oc2ccccc2)cc1`, the figure is 67.1% (active); as for `CCC(=O)Nc1c(S(=O)(=O)c2ccccc2)c2nc3ccccc3nc2n1Cc1ccccc1`, -31.1% (inactive); as for `NC(=O)c1oc2ccccc2c1NC(=O)CS(=O)(=O)c1ccccc1`, -13.1% (inactive). For the compound `O=C(NNC(=O)c1ccccc1O)c1ccccc1O`, the inhibition is -13.5% (inactive). Take `Cc1cc(/C=N/NC(=O)CC2(C)OCCO2)c(C)n1-c1ccc(Cl)c(Cl)c1`: the inhibition is -4.93% (inactive). The value for `CCN(CC)c1ccc(/C=N/NC(=O)c2cnccn2)c(O)c1` was 48.9% (active); that for `CN(c1ccccc1)S(=O)(=O)c1cc(C(=O)N2CCN(c3ncccn3)CC2)ccc1Cl` was 42.5% (inactive); that for `COc1ccc(NC(=O)CNc2cc(S(=O)(=O)N3CCOCC3)ccc2N2CCOCC2)c(OC)c1` was 14.2% (inactive).

With `S=c1nc2ccccc2c2nc(-c3cccnc3)[nH]n12`, the inhibition is 5.39% (inactive).

On to `CCOCCn1c(-c2ccccc2)nc2ccccc21`, for which the inhibition was -32.8% (inactive). As for `CCC(C(=O)NC(C)(C)C)n1c(-c2ccccc2)nc2ccccc21` (stereo not given), the figure is -9.33% (inactive); as for `CC(C)(C)n1ncc2c(=O)n(Cc3ccc(Cl)cc3)cnc21`, 18.1% (inactive).

Turning to `CCCOc1ccc(F)cc1-c1cc(C(=O)NCc2ccc(F)cc2)[nH]n1`, the inhibition is 53.6% (active). The value for `O=C(NCc1ccccc1)[C@H]1CCCN1C(=O)[C@@H]1CCCN1C(=O)c1ccc(Cl)cc1Cl` was -4.49% (inactive); that for `COc1ccc(-c2nc3cnccn3c2NC2CCCCC2)cc1-c1cccc(Cl)c1` was -50.3% (inactive); that for `Cc1noc(C)c1NC(=O)Nc1ccc2c(c1)C(=O)N([C@H](C)CO)C[C@H](C)[C@H](CN(C)Cc1ccncc1)OCCCC[C@@H](C)O2` was 8.35% (inactive).

Take `CCOC(=O)c1c(NC(=O)C2(C)Cc3ccccc3C(=O)O2)sc2c1CCCC2` (stereo not given): the inhibition is -23.7% (inactive). The value for `CCN(CC(=O)NC1CCS(=O)(=O)C1)S(=O)(=O)c1ccccc1` (stereo not given) was -18% (inactive); that for `COc1ccc(NC(=O)c2cc(-c3ccc(C)o3)nc3ccccc23)cc1` was 57.4% (active); that for `COc1ccc(CCNC(=O)c2ccccc2OCc2ccccc2)cc1` was -1.77% (inactive). The value for `CCCCCCCCN1C(=O)[C@@H](CC(=O)NCc2ccc(C)o2)C[C@@]2(C(=O)OC)C1=C[C@H](C(C)(C)C)O[C@@H]2C` was -36.1% (inactive); that for `COc1ccccc1NC(=O)COC(=O)c1ccccc1SCC(=O)N1CCCC1` was -8.15% (inactive). Take `O=C(CC[C@H]1O[C@@H](n2ccc(=O)[nH]c2=O)[C@H](O)[C@@H]1O)N[C@H](Cc1ccccc1)C(=O)NCCCN1CCCC1=O`: the inhibition was -13.5% (inactive). On to `COc1ccc(OCC(O)CNC(=O)Nc2ccc(Cl)cc2)cc1` (stereo not given), for which the inhibition was 12.9% (inactive).

As to `Cc1cc(C)c(SCCc2ccncc2)c(C)c1`, the inhibition was 11.4% (inactive). As for `O=CN1CCN(C(=O)c2ccc(Br)o2)CC1`, the figure is -11.1% (inactive); as for `CCCCNc1c(-c2cccc(Sc3ccc(OC)cc3)c2)nc2ccccn12`, 87.9% (active); as for `CC(=O)Nc1ccc(NC(=O)C(C)OC(=O)c2ccccc2C(=O)c2ccc(Cl)c([N+](=O)[O-])c2)cc1` (stereo not given), 13.5% (inactive). As for `O=C(Cc1ccc(Cl)cc1)NC(=S)Nc1ccccc1O`, the figure is 104% (active).

As for `COc1ccccc1C(=O)N1O[C@]23C=C[C@]14C[C@@H](O)CC[C@]4(C)C2CC[C@]1(C)[C@@H]([C@H](C)/C=C/[C@H](C)C(C)C)CC[C@H]13` (stereo not given in full), the inhibition is 2.31% (inactive).

Consider `COC(=O)c1ccc(Oc2nc(Nc3ccc(F)cc3)nc(N3CCCC3)n2)cc1`, for which the inhibition is -16.1% (inactive). As for `CCOc1ccc(Cn2nnc(C(=O)NCc3ccccc3)c2N)cc1`, the figure is 55.6% (active); as for `O=c1[nH]c(-c2ccccc2)cn1C1CCN(Cc2ccc(-c3nc4ccc(F)cc4nc3-c3ccccc3)cc2)CC1`, 9.33% (inactive).

`CCCCn1nc(C(=O)Nc2ccc(S(=O)(=O)Nc3ncccn3)cc2)c2ccccc2c1=O`: the inhibition is -40.3% (inactive).

As a reminder, the inhibition is the relative decrease from the control value, in per cent.
